Reference: the array DNA melting data of Ke et al. (doi:10.1101/2024.01.08.574731)

What was measured:
[1] = folding enthalpy; higher = less favourable; fluorescence melt of hairpins on a sequencing array, two-state fit; settings: sodium 0.088 M
In short: (§1)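 To match UV melts, fitted temperatures were raised by 9.35 °C. These fits were bootstrapped two-state models that gave melting temperature and folding enthalpy, combined by inverse variance over four replicates. The input was normalised Cy3 fluorescence of library hairpins with annealed Cy3 and quencher oligos on a sequenced MiSeq flow cell, imaged in 50 mM Na-HEPES pH 8.0, 25 mM NaCl in 2.5 °C steps up to 60 °C.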

[2] = melting temperature; fluorescence melt of hairpins on a sequencing array, two-state fit, raised by 9.35 °C to match UV melts; settings: sodium 0.088 M
In short: as §1

Row | Sequence | folding enthalpy [1] | Tm [2]
1 | GCTGAGCGAAAGCGCCGC ((.(.((....)).).)) | -15.2 kcal/mol | 50.5 °C
2 | GCTGAGCGAAAGCTAGC (((.(((....)))))) | -26.3 kcal/mol | 53 °C
3 | GCTGAGCGAAAGCTAGGC ((..(((....)))..)) | -20.3 kcal/mol | 52.7 °C
4 | GCTGATGGAAACATCAGC (((((((....))))))) | -43.5 kcal/mol | 67.6 °C
5 | GCTGATGGAAACATTGGC ((..(((....)))..)) | -31 kcal/mol | 36 °C
6 | GCTGCACCGAAAGGTAGC (((..(((....)))))) | -13.4 kcal/mol | 49.2 °C
7 | GCTGCAGGAAACTACAGC ((((.((....)).)))) | -33.9 kcal/mol | 45.6 °C
8 | GCTGCATCGAAAGATAGC (((..(((....)))))) | -17 kcal/mol | 35.6 °C
9 | GCTGCCCGAAAGGGAGC (((.(((....)))))) | -23 kcal/mol | 57.1 °C
10 | GCTGCCGAAAGGCGAGC ((((((....))).))) | -18.6 kcal/mol | 64.3 °C
11 | GCTGCCGAAAGGCGGAGC ((((((....)))..))) | -12.6 kcal/mol | 51.3 °C
12 | GCTGCCGAAAGGCTGAGC ((((((....)))..))) | -16.2 kcal/mol | 50.1 °C
13 | GCTGCGCGAAAGCAAAGC (((..((....))..))) | -30.6 kcal/mol | 62 °C
14 | GCTGCGCGAAAGCCGAGC (((..((....))..))) | -17 kcal/mol | 45 °C
15 | GCTGCGCGAAAGCGAGC (((.(((....)))))) | -14.3 kcal/mol | 60.4 °C
16 | GCTGCGCGAAAGCGATGC ((..(((....)))..)) | -18.6 kcal/mol | 58 °C
17 | GCTGCGCGAAAGCGTGGC ((..(((....)))..)) | -24.3 kcal/mol | 65.9 °C
18 | GCTGCGCGAAAGCTCTGC ((.(.((....)).).)) | -18.2 kcal/mol | 42.3 °C
19 | GCTGCGCGAAAGCTGAGC (((..((....))..))) | -13.2 kcal/mol | 43.8 °C
20 | GCTGCGGCGAAAGCCAGC (((..(((....)))))) | -10.7 kcal/mol | 57.4 °C
21 | GCTGCGGGAAACCACAGC ((((.((....)).)))) | -37.5 kcal/mol | 52.7 °C
22 | GCTGCGGGAAACCGTAGC (((.(((....))).))) | -49.1 kcal/mol | 58.5 °C
23 | GCTGCTCGAAAGAGAAGC (((.(((....))).))) | -37.6 kcal/mol | 55.5 °C

Row | Sequence | folding enthalpy [1] | Tm [2]
24 | GCTGCTGGAAACAACAGC ((((.((....)).)))) | -32.8 kcal/mol | 47.2 °C
25 | GCTGGACGAAAGTCAGC (((.(((....)))))) | -30.6 kcal/mol | 56.1 °C
26 | GCTGGAGGAAACCCCAGC (((((.(....).))))) | -38.7 kcal/mol | 52.8 °C
27 | GCTGGAGGAAACTCCGGC ((.((((....)))).)) | -40.4 kcal/mol | 57.1 °C
28 | GCTGGAGGAAACTTCAGC ((((.((....)).)))) | -40.8 kcal/mol | 50 °C
29 | GCTGGATCGAAAGATAGC (((..(((....)))))) | -21 kcal/mol | 30.8 °C
30 | GCTGGCCCGAAAGGGAGC (((..(((....)))))) | -12.7 kcal/mol | 44 °C
31 | GCTGGCGAAAGCCAAGC ((((((....))).))) | -20.2 kcal/mol | 66.5 °C
32 | GCTGGCGAAAGCCCTAGC ((((((....)))..))) | -12 kcal/mol | 40.9 °C
33 | GCTGGCGAAAGCCTAGC ((((((....))).))) | -19.4 kcal/mol | 59.3 °C
34 | GCTGGGCCGAAAGGCAGC (((..(((....)))))) | -13.3 kcal/mol | 48.5 °C
35 | GCTGGGCGAAAGCACCGC ((.(.((....)).).)) | -20.7 kcal/mol | 52.7 °C
36 | GCTGGGCGAAAGCCGGGC ((..(((....)))..)) | -19.3 kcal/mol | 55.6 °C
37 | GCTGGGCGAAAGCCTTGC ((..(((....)))..)) | -17.1 kcal/mol | 53.2 °C
38 | GCTGGTACGAAAGTAAGC (((..(((....)))))) | -16.2 kcal/mol | 34.2 °C
39 | GCTGGTCGAAAGACAGC (((.(((....)))))) | -27.3 kcal/mol | 54.7 °C
40 | GCTGGTGGAAACATCAGC ((((.((....)).)))) | -39.5 kcal/mol | 53.4 °C
41 | GCTGGTGGAAACGCCAGC (((((.(....).))))) | -52.9 kcal/mol | 61.8 °C
42 | GCTGTAACGAAAGTTAGC (((..(((....)))))) | -20.5 kcal/mol | 35 °C
43 | GCTGTACCGAAAGGTAGC (((..(((....)))))) | -15.4 kcal/mol | 43.7 °C
44 | GCTGTACGAAAGTAAGC (((.(((....)))))) | -27.1 kcal/mol | 49.2 °C
45 | GCTGTAGGAAACTATGGC ((..(((....)))..)) | -26.3 kcal/mol | 34.7 °C
46 | GCTGTCCGAAAGGAAAGC (((.(((....))).))) | -37.8 kcal/mol | 53.7 °C

Row | Sequence | folding enthalpy [1] | Tm [2]
47 | GCTGTCGAAAGACAAGC ((((((....))).))) | -27.8 kcal/mol | 54.4 °C
48 | GCTGTCGAAAGACATAGC ((((((....)))..))) | -16.4 kcal/mol | 45.1 °C
49 | GCTGTCGAAAGACGCAGC ((((((....)))..))) | -14.1 kcal/mol | 46.6 °C
50 | GCTGTCGAAAGACGTAGC ((((((....)))..))) | -22.7 kcal/mol | 48.1 °C
51 | GCTGTGCGAAAGCAAGGC ((..(((....)))..)) | -20 kcal/mol | 50.6 °C
52 | GCTGTGCGAAAGCAGAGC (((.(((....))).))) | -56 kcal/mol | 57.8 °C
53 | GCTGTGCGAAAGCATAGC (((.(((....))).))) | -57.9 kcal/mol | 59.4 °C
54 | GCTGTGCGAAAGCATCGC ((..(((....)))..)) | -17.9 kcal/mol | 44.6 °C
55 | GCTGTGCGAAAGCCCTGC ((.(.((....)).).)) | -15.3 kcal/mol | 41.9 °C
56 | GCTGTGGGAAACCATGGC ((..(((....)))..)) | -33.5 kcal/mol | 44.5 °C
57 | GCTGTTCCGAAAGGAAGC (((..(((....)))))) | -14 kcal/mol | 35.1 °C
58 | GCTGTTCGAAAGAAGAGC (((.(((....))).))) | -37.2 kcal/mol | 50.6 °C
59 | GCTGTTGAAAAACAGC ((((((....)))))) | -38.6 kcal/mol | 59.2 °C
60 | GCTGTTGCGAAAGCAAGC (((..(((....)))))) | -12.6 kcal/mol | 47.3 °C
61 | GCTTAAACGAAAGTTAGC (((..(((....)))))) | -16.2 kcal/mol | 33.9 °C
62 | GCTTACCCGAAAGGGAGC (((..(((....)))))) | -15.3 kcal/mol | 39 °C
63 | GCTTACGAAAGTACAAGC ((((((....)))..))) | -20 kcal/mol | 37.6 °C
64 | GCTTACGAAAGTACGAGC ((((((....)))..))) | -20.3 kcal/mol | 32.1 °C
65 | GCTTACGAAAGTATTAGC ((((((....)))..))) | -23.9 kcal/mol | 33.5 °C
66 | GCTTACGGAAACATAAGC (((((.(....).))))) | -21.6 kcal/mol | 35.1 °C
67 | GCTTAGCGAAAGCGGAGC (((..((....))..))) | -16.8 kcal/mol | 58.7 °C
68 | GCTTAGCGAAAGCTAGC (((.(((....)))))) | -19.2 kcal/mol | 53.8 °C
